Activity calls are given as the source filed them. No cut-off for these calls is given here.
What was measured:
[1] = biological target: Mu-type opioid receptor (Mus musculus) (UniProt P42866); assay: Binding affinity to mouse mu opioid receptor expressed in CHO cell membrane assessed as stimulation of [35S]-GTPgammaS binding by measuring maximal efficacy incubated for 1.5 hrs by scintillation spectroscopy analysis relative DAMGO; assay type: cell membranes
Procedure, shortened: (§1)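 MOR [35S]GTPγS functional assay in MOR-CHO membranes (Bmax about 2.5–4 pmol/mg). Efficacy is expressed as % of the maximal stimulation by full agonist DAMGO.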

[2] = species: Mus musculus; assay: Selectivity ratio, ratio of Ki for binding affinity to mouse kappa opioid receptor expressed in CHO cell membrane to Ki for binding affinity to mouse mu opioid receptor expressed in CHO cell membrane
[3] = biological target: T1, Mu-type opioid receptor (Mus musculus, UniProt P42866); assay: Binding affinity to mouse mu opioid receptor expressed in CHO cell membrane assessed as [35S]GTPgammaS binding incubated for 1.5 hrs by liquid scintillation counter analysis; assay type: cell membranes; procedure, shortened: as §1
[4] = system: Mus musculus; assay: Antinociceptive activity in Swiss Webster mouse assessed as inhibition of morphine induced latency to tail withdrawal at 10 mg/kg, sc preincubated for 5 mins followed by morphine addition and measured after 20 mins by warm water tail immersion assay; assay type: functional, organism-based; details: time 25.0 min
Procedure, shortened: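 Male Swiss-Webster mice (n = 5). Compound is given s.c. at time 0 (10 mg/kg in the single-dose screen, a dose range for AD50), and morphine 10 mg/kg follows 5 min later. Tail flick is tested in 56 ± 0.1 °C water 20 min after morphine and scored as % MPE. Saline and morphine alone are the controls.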

[5] = Selectivity ratio, ratio of Ki for binding affinity to human delta opioid receptor expressed in CHO cell membrane to Ki for binding affinity to mouse mu opioid receptor expressed in CHO cell membrane
[6] = biological target: T1, Mu-type opioid receptor; assay: Binding affinity to mouse mu opioid receptor expressed in CHO cell membrane assessed as inhibition constant incubated for 1.5 hrs by competitive radioligand binding assay; assay type: cell membranes
[7] = biological target: Kappa-type opioid receptor (Mus musculus, UniProt P33534); assay: Binding affinity to mouse kappa opioid receptor expressed in CHO cell membrane assessed as inhibition constant incubated for 1.5 hrs by competitive radioligand binding assay; assay type: cell membranes

SMILES	Emax [1] [%]	Ratio Ki [2]	EC50 [3] [nM]	Activity [4]	Ratio Ki [5]	Ki [6] [nM]	Ki [7] [nM]	Emax ([1]; filed as modulator) [%]
O=C(N[C@@H]1CC[C@@]2(O)[C@H]3Cc4ccc(O)c5c4[C@@]2(CCN3CC2CC2)[C@H]1O5)c1cccc2cc(Br)[nH]c12	36.2	1.3	0.88	inactive	8.8	0.35	0.46	
O=Cc1c[nH]c2c(C(=O)N[C@H]3CC[C@@]4(O)[C@H]5Cc6ccc(O)c7c6[C@@]4(CCN5CC4CC4)[C@H]3O7)cccc12	8.24	11.3	0.89	inactive	47.5	0.25	2.82	
CC(=O)c1c[nH]c2c(C(=O)N[C@@H]3CC[C@@]4(O)[C@H]5Cc6ccc(O)c7c6[C@@]4(CCN5CC4CC4)[C@H]3O7)cccc12	10.9		204	inactive		> 50	15.6	
Cc1c[nH]c2c(C(=O)N[C@H]3CC[C@@]4(O)[C@H]5Cc6ccc(O)c7c6[C@@]4(CCN5CC4CC4)[C@H]3O7)cccc12	15.7	6.1	2.68	Active	20.1	0.69	4.2	
Cc1cc2cccc(C(=O)N[C@@H]3CC[C@@]4(O)[C@H]5Cc6ccc(O)c7c6[C@@]4(CCN5CC4CC4)[C@H]3O7)c2[nH]1	21.8	2.6	1.51	inactive	51.1	0.31	0.8	
CC(=O)c1c[nH]c2c(C(=O)N[C@H]3CC[C@@]4(O)[C@H]5Cc6ccc(O)c7c6[C@@]4(CCN5CC4CC4)[C@H]3O7)cccc12	9.81	14.9	5.21	inactive	25.4	0.43		
O=C(N[C@@H]1CC[C@@]2(O)[C@H]3Cc4ccc(O)c5c4[C@@]2(CCN3CC2CC2)[C@H]1O5)c1cccc2c(-c3ccccc3)c[nH]c12	8.47	17.9	1.78	inactive	33.8	1.46	26.1	
O=C(N[C@H]1CC[C@@]2(O)[C@H]3Cc4ccc(O)c5c4[C@@]2(CCN3CC2CC2)[C@H]1O5)c1cccc2c(Cl)c[nH]c12	13.2	6.1	3.67	inactive	37.9	0.98	5.96	
O=C(N[C@@H]1CC[C@@]2(O)[C@H]3Cc4ccc(O)c5c4[C@@]2(CCN3CC2CC2)[C@H]1O5)c1cccc2c(Br)c[nH]c12		1.6	1.05		16.7	0.7	1.08	70.4
O=C(N[C@H]1CC[C@@]2(O)[C@H]3Cc4ccc(O)c5c4[C@@]2(CCN3CC2CC2)[C@H]1O5)c1cccc2cc(-c3ccccc3)[nH]c12	7.44	2.6	2.07	inactive		2.45	6.42	
O=C(N[C@H]1CC[C@@]2(O)[C@H]3Cc4ccc(O)c5c4[C@@]2(CCN3CC2CC2)[C@H]1O5)c1cccc2c(C3CCCCC3)c[nH]c12	20.5	4.6	2.62	inactive	8.9	2.11	9.65	
O=C(N[C@H]1CC[C@@]2(O)[C@H]3Cc4ccc(O)c5c4[C@@]2(CCN3CC2CC2)[C@H]1O5)c1cccc2cc(Cl)[nH]c12	14.8	4.2	1.82		2.8	0.65	2.73	
O=C(N[C@H]1CC[C@@]2(O)[C@H]3Cc4ccc(O)c5c4[C@@]2(CCN3CC2CC2)[C@H]1O5)c1cccc2c([N+](=O)[O-])c[nH]c12	11.3		2.32	inactive		1.07	9.84	
CC(C)c1c[nH]c2c(C(=O)N[C@H]3CC[C@@]4(O)[C@H]5Cc6ccc(O)c7c6[C@@]4(CCN5CC4CC4)[C@H]3O7)cccc12	8.37	4	2.48	inactive	9.3	2.78	11	
CC(=O)Nc1c[nH]c2c(C(=O)N[C@@H]3CC[C@@]4(O)[C@H]5Cc6ccc(O)c7c6[C@@]4(CCN5CC4CC4)[C@H]3O7)cccc12	8.84	24.4	0.88	inactive	116	0.27	6.52	
O=C(N[C@@H]1CC[C@@]2(O)[C@H]3Cc4ccc(O)c5c4[C@@]2(CCN3CC2CC2)[C@H]1O5)c1cccc2c(C3CCCCC3)c[nH]c12	6.23	7.5	20.8	inactive	11.5	5.57	41.7	
O=C(N[C@H]1CC[C@@]2(O)[C@H]3Cc4ccc(O)c5c4[C@@]2(CCN3CC2CC2)[C@H]1O5)c1cccc2c(Br)c[nH]c12	14.9	5.7	2.46	inactive	20.6	0.93	5.28	
O=C(N[C@H]1CC[C@@]2(O)[C@H]3Cc4ccc(O)c5c4[C@@]2(CCN3CC2CC2)[C@H]1O5)c1cccc2cc(Br)[nH]c12	13.3	3.1		Active	14	0.48	1.5	
N#Cc1cc2cccc(C(=O)N[C@@H]3CC[C@@]4(O)[C@H]5Cc6ccc(O)c7c6[C@@]4(CCN5CC4CC4)[C@H]3O7)c2[nH]1	21.3	2.3	3.78		16.5	0.73	1.66	
O=C(N[C@@H]1CC[C@@]2(O)[C@H]3Cc4ccc(O)c5c4[C@@]2(CCN3CC2CC2)[C@H]1O5)c1cccc2cc(Cl)[nH]c12	38.5	2	1.4		3.8	0.63	1.28	
N#Cc1cc2cccc(C(=O)N[C@H]3CC[C@@]4(O)[C@H]5Cc6ccc(O)c7c6[C@@]4(CCN5CC4CC4)[C@H]3O7)c2[nH]1	14.4	8.2	3.58	inactive		0.87	7.1	
N#Cc1c[nH]c2c(C(=O)N[C@H]3CC[C@@]4(O)[C@H]5Cc6ccc(O)c7c6[C@@]4(CCN5CC4CC4)[C@H]3O7)cccc12	11.4		2.54	inactive	14	0.87	5.46	
O=C(N[C@@H]1CC[C@@]2(O)[C@H]3Cc4ccc(O)c5c4[C@@]2(CCN3CC2CC2)[C@H]1O5)c1cccc2c(C3CCCC3)c[nH]c12	21.3	7.5		inactive	6.8	1.45	10.8	

From ChEMBL document CHEMBL5316274 (J Med Chem, 2023)
